Assay outcomes from PubChem BioAssay.
In the library only some 2.3% were active in any assay of this set; here they are far more common.
TRPC4 inh: inhibitors of mouse TRPC4 channel; AID 2247; 300,000 tested, 0.39% active; B-score at 10 µM; HEK293 TRPC4beta/mu-opioid, DAMGO-evoked Fluo4 calcium flux; hits give low values; Q9QUQ5;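 active = B-score over 3 SD under the library average, no early fluorescence shift, positive overall ratio signal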
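Signal: kinetic Fluo4 fluorescence imaging of calcium influx. Material: stable TRPC4beta/mu-opioid receptor HEK293 cells. Probe or stimulus: DAMGO in two steps, submaximal then maximal.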
TRPC6 activator: activators of mouse TRPC6 channel; Q61143; HEK293-TRPC6 membrane potential dye fluorescence; hits give high values; B-score at 10 µM; 310,000 tested, 0.13% active; AID 2550;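 active = B-score of the integrated fluorescence ratio above library mean plus 3 SD, and starting fluorescence ratio within library mean plus 5 SD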;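 also: higher score means more depolarization so channel activation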
Target sequence (Q61143 whole entry, looked up): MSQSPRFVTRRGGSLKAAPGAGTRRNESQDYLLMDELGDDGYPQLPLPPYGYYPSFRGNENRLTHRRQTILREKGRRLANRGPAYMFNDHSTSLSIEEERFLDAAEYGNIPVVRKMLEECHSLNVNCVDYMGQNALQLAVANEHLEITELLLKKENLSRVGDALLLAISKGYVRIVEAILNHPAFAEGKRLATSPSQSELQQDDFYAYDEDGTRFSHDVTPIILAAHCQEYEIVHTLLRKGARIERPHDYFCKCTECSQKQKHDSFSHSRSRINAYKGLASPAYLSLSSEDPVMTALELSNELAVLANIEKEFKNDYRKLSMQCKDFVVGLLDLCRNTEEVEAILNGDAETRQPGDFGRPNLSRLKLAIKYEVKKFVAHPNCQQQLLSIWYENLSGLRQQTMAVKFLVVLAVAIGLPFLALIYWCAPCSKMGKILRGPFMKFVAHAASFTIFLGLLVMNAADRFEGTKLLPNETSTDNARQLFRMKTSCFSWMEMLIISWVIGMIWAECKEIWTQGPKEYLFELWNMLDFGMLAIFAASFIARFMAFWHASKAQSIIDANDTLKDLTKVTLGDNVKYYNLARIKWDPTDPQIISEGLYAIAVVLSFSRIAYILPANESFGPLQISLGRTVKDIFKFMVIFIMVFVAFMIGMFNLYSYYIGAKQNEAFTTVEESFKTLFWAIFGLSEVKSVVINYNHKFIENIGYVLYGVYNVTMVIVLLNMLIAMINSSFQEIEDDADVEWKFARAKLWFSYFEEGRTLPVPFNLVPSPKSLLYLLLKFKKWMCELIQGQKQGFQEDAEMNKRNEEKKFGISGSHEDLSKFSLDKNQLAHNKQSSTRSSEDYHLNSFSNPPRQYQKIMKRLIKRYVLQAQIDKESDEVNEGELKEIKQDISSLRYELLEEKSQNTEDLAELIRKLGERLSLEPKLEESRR
TRPC4 PAM: TRPC4 (mouse) allosteric potentiation; 310,000 tested, 0.42% active; AID 2227; B-score at 10 µM; HEK293 TRPC4beta/mu-opioid, DAMGO EC20, Fluo-4 Ca2+ flux; hits give high values; Q9QUQ5;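 active = B-score of calcium response area above 5 SD of library B-scores, with initial fluorescence ratio within 5 SD of library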
TRPC6 inh: blocks the mouse TRPC6 cation channel. HEK293-TRPC6, membrane potential dye, ACh-evoked depolarization; hits give low values. B-score at 10 µM. 310,000 tested, 1.1% active;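 active = B-score under library mean minus 3 SD, initial fluorescence not abnormally high, positive integrated signal ratio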;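 also: B-score derived from integrated fluorescence ratio over the kinetic read; more negative B-score means stronger inhibition of depolarization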
TRPC4 act: TRPC4 (mouse) channel activation; 310,000 tested, 0.49% active; Q9QUQ5; HEK293 TRPC4beta/mu-opioid, Fluo4 calcium fluorescence; hits give high values; B-score at 10 µM;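 active = B-score above 5 SD of library B-scores, and initial fluorescence ratio not above library mean plus 5 SD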;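 also: positive B-score marks a calcium rise read as TRPC4 activation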
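Assay system: HEK293 cells stably co-expressing mouse TRPC4beta and mu-opioid receptor / Timing: Fluo4 dye loading 45 min at room temperature, 110 s recording / Signal: Fluo4 calcium-sensitive dye fluorescence, kinetic, 1 Hz baseline / Read-out: integrated baseline-normalised fluorescence ratio, converted to per-well B score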
TRPC4 spec 2: second selectivity test of TRPC6 inhibitors: effect on mouse TRPC4 | 920 tested, 42% active | HEK293 TRPC4/MOR, membrane potential dye fluorescence; channel activated by saturating DAMGO dose | AID 2776 | inhibition, % at 10 µM | shares compounds with TRPC6 inh;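 active = compounds whose fluorescence signal differed from control wells by over 3 SD, either direction, in both duplicate plates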
TRPC4 spec: tests whether TRPC6 inhibitors also affect mouse TRPC4; shares compounds with TRPC6 inh; HEK293 TRPC4/mu-opioid, membrane potential fluorescence; activity change, negative = inhibition, % at 10 µM; 920 tested, 61% active; AID 2777;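 active = rise or fall in signal beyond 3 SD of buffer-only wells in both replicate plates, either sign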;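 also: integrated kinetic ratio of fluorescence range over baseline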
HEK293 MPD ctr 2-1: second check of TRPC6 inhibitor effects in parental HEK293 cells | signal change vs control, % at 10 µM | shares compounds with TRPC6 inh | 920 tested, 31% active | parental HEK293 membrane potential dye fluorescence; maximal acetylcholine challenge after compound addition | AID 2779;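 active = membrane potential signal moving either way by over 3 SD of the maximum-effect control, in both duplicate plates, meaning non-specific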
HEK293 MPD ctr-1: parental HEK293 nonspecific activity of TRPC6 inhibitors | AID 2780 | shares compounds with TRPC6 inh | membrane potential signal change, % at 10 µM | 920 tested, 60% active | parental HEK293 membrane potential dye fluorescence;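 active = membrane potential signal shifting up or down by more than 3 SD of buffer-only wells, on both duplicate plates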
HEK293 MPD ctr-2: parental HEK293 nonspecific activity of TRPC6 modulators. shares compounds with TRPC6 inh. membrane potential dye fluorescence. membrane potential signal change, % at 10 µM. 2,400 tested, 51% active;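 active = membrane potential signal moves up or down beyond 5 SD from buffer-only wells, on both duplicate plates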
HEK293 MPD ctr 2-2: parental HEK293 nonspecific activity of TRPC6 modulators, second screen; inhibition, % at 10 µM; 2,400 tested, 14% active; AID 488926; membrane potential dye fluorescence; after compound, maximal acetylcholine stimulation; shares compounds with TRPC6 inh;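 active = membrane potential signal drops by more than 5 SD from the mean control signal, in both duplicate plates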
TRPC4/MOR mod: mouse TRPC4 off-target activity of TRPC6 modulators | shares compounds with TRPC6 inh | HEK293 TRPC4/mu-opioid, membrane potential fluorescence | percent change from control (negative = decrease, positive = increase), % at 10 µM | 2,400 tested, 69% active | AID 488927;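 active = membrane potential signal moved up or down beyond 5 SD of buffer control wells, in both duplicate plates, actives on both sides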
TRPC4/MOR inh 2: second check of whether TRPC6 modulators also affect mouse TRPC4; 2,400 tested, 55% active; HEK293 TRPC4/mu-opioid, membrane potential dye fluorescence; stimulated with maximal-effect DAMGO; shares compounds with TRPC6 inh; inhibition, % at 10 µM; AID 488928;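 active = drop in membrane potential signal beyond 5 SD of the control wells in both duplicate plates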;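 also: TRPC4 counter screen for TRPC6 hits run under conditions tuned for TRPC6 not TRPC4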
TRPC6 block conf: mouse TRPC6 inhibitor confirmation. shares compounds with TRPC6 inh. 3,300 tested, 43% active. HEK293-TRPC6, membrane potential dye, ACh-evoked depolarization. inhibition, % at 10 µM;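 active = fluorescence ratio falls more than 5 SD below the full-stimulation control mean, in both duplicate runs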;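 also: integrated fluorescence ratio of peak minus minimum over baseline after agonist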
TRPC6 act confirm: mouse TRPC6 activator confirmation. shares compounds with TRPC6 inh. HEK293-TRPC6 membrane potential dye fluorescence, FDSS. activation, % at 10 µM. 2,800 tested, 11% active. AID 488961;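 active = ratio signal rise beyond 5 SD above unstimulated control wells' mean, seen in both duplicate runs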
Large screens that a line does not name were inactive (follow-up assays come after a bar, where shown).

COC(=O)C1=NN(C(=O)c2cccc(Br)c2)C(O)(c2ccc(Cl)cc2)C1 (stereo not given)	TRPC6 activator 30.1, TRPC4 act 100 | HEK293 MPD ctr-2 457.0% | HEK293 MPD ctr 2-2 inactive | TRPC4/MOR mod 94.5% | TRPC4/MOR inh 2 inactive | TRPC6 act confirm 326.5%
COc1ccc(C)cc1NCc1ccc([N+](=O)[O-])cc1	none
CSc1nc(C(=O)N2CCCC(C(=O)c3ccc(Cl)cc3)C2)cs1 (stereo not given)	TRPC6 inh -5.9 | HEK293 MPD ctr-2 138% | HEK293 MPD ctr 2-2 inactive | TRPC4/MOR mod 33% | TRPC4/MOR inh 2 inactive | TRPC6 block conf inactive
Cc1ccc(CNC(=O)C(CC(C)C)OC(=O)c2ccco2)cc1 (stereo not given)	none
COCCCNC(=S)N1CCCN(c2nc3cc(C)ccc3cc2C#N)CC1	TRPC6 inh -11 | TRPC4 spec 2 inactive | TRPC4 spec inactive | HEK293 MPD ctr 2-1 inactive | HEK293 MPD ctr-1 inactive | TRPC6 block conf 85%
O=C(NC(C(=O)N/N=C/c1ccncc1)c1n[nH]c(=O)c2ccccc12)c1ccccc1 (stereo not given)	none
CCOC(=O)C1CCN(C(=O)c2sc3ncnc(N4CCC(C)CC4)c3c2C)CC1	none
N#CC(C#N)=C1c2cc(S(=O)(=O)NCCO)ccc2-c2ccc(S(=O)(=O)NCCO)cc21	TRPC6 inh -5.2 | HEK293 MPD ctr-2 -138% | HEK293 MPD ctr 2-2 inactive | TRPC4/MOR mod -30% | TRPC4/MOR inh 2 inactive | TRPC6 block conf inactive | TRPC6 act confirm inactive
Clc1c(-c2nnc3n2CCCCC3)sc2ccccc12	none
COc1ccc(C(=O)/C=C/c2cc(OC)c(O)c(OC)c2)c(F)c1	TRPC6 activator 17.7 | HEK293 MPD ctr-2 287.5% | HEK293 MPD ctr 2-2 inactive | TRPC4/MOR mod 54.5% | TRPC4/MOR inh 2 inactive | TRPC6 block conf inactive | TRPC6 act confirm 108.5%
CC1(C)CCC[C@@]2(C)CC=C(C(=O)O)[C@@H]3C[C@]312	none
c1ccc2oc(C3=NNC(=NC4CC4)SC3)cc2c1	TRPC6 inh -8.4 | TRPC4 spec 2 inactive | TRPC4 spec inactive | HEK293 MPD ctr 2-1 inactive | HEK293 MPD ctr-1 inactive | TRPC6 block conf inactive | TRPC6 act confirm inactive
O=C(c1ccc(Oc2cc(Cl)cc(Cl)c2)o1)N1CCCCC1	TRPC6 inh -5.6 | HEK293 MPD ctr-2 inactive | HEK293 MPD ctr 2-2 inactive | TRPC4/MOR mod inactive | TRPC4/MOR inh 2 inactive | TRPC6 block conf inactive | TRPC6 act confirm inactive
COc1ccc(-c2nc(C(=O)NCCCN3CCOCC3)cc3c2[nH]c2ccccc23)cc1OC	TRPC6 inh -5.59 | HEK293 MPD ctr-2 inactive | HEK293 MPD ctr 2-2 inactive | TRPC4/MOR mod -17.5% | TRPC4/MOR inh 2 67.0% | TRPC6 block conf 45.5% | TRPC6 act confirm inactive
COC(=O)c1ccc(-c2noc(CN(Cc3nccn3C)C(C)C)n2)cc1	TRPC6 inh -5.1 | HEK293 MPD ctr-2 inactive | HEK293 MPD ctr 2-2 inactive | TRPC4/MOR mod inactive | TRPC4/MOR inh 2 inactive | TRPC6 block conf inactive | TRPC6 act confirm inactive
Cc1c(Cl)cccc1NC(=O)Cc1ccc([N+](=O)[O-])cc1	none
Cn1c(=O)c2c(nc(CN3CCc4ccccc4C3)n2Cc2ccccc2)n(C)c1=O	TRPC4 PAM 46, TRPC6 inh -5.7 | HEK293 MPD ctr-2 inactive | HEK293 MPD ctr 2-2 inactive | TRPC4/MOR mod 109% | TRPC4/MOR inh 2 68% | TRPC6 block conf inactive
CCCCN(CCCC)CC(O)CN(c1cc([N+](=O)[O-])ccc1OC)S(=O)(=O)c1ccccc1 (stereo not given)	TRPC6 inh -10 | TRPC4 spec 2 28% | TRPC4 spec inactive | HEK293 MPD ctr 2-1 inactive | HEK293 MPD ctr-1 0.2% | TRPC6 block conf 67% | TRPC6 act confirm inactive
CCOC(=O)c1c(C)n(C)c2ccc(OC)c(NC(=O)CCN3CCC(Cc4ccccc4)CC3)c12	TRPC6 inh -5.24 | HEK293 MPD ctr-2 inactive | HEK293 MPD ctr 2-2 inactive | TRPC4/MOR mod inactive | TRPC4/MOR inh 2 69.5% | TRPC6 block conf 53.5% | TRPC6 act confirm inactive
CCOc1ccc(-c2nnc(-c3ccncc3)o2)cc1OCC	TRPC6 inh -5.48 | HEK293 MPD ctr-2 -173.0% | HEK293 MPD ctr 2-2 inactive | TRPC4/MOR mod -35.5% | TRPC4/MOR inh 2 32.0% | TRPC6 block conf inactive | TRPC6 act confirm inactive
CCOC(=O)c1c(N)n(-c2ccc(N)cc2)c2nc3ccccc3nc12	none
Clc1ccc(OCCCN2CCCCC2)c(Br)c1	none
CCN1CCN(S(=O)(=O)c2ccc(C(=O)Nc3sc4c(c3C(N)=O)CCN(CC)C4)cc2)CC1	TRPC6 inh -10 | HEK293 MPD ctr-2 -144% | HEK293 MPD ctr 2-2 inactive | TRPC4/MOR mod -27% | TRPC4/MOR inh 2 37% | TRPC6 block conf 58% | TRPC6 act confirm inactive
CC(=O)c1cccc(NC(=O)c2ccc(C(=O)Nc3cccc(C(C)=O)c3)nc2)c1	none
COc1cccc(CC2(CO)CCCN(Cc3ccc(-c4ccco4)cc3)C2)c1 (stereo not given)	none
CCN(CC)c1ccc(N=C2C(=O)Nc3ccccc32)cc1	TRPC6 inh -7.5 | HEK293 MPD ctr-2 -261% | HEK293 MPD ctr 2-2 inactive | TRPC4/MOR mod -40% | TRPC4/MOR inh 2 89% | TRPC6 block conf 76% | TRPC6 act confirm inactive
CCn1c(N2CCN(S(=O)(=O)c3ccccc3)CC2)nc2ccccc21	none
